Source: ChEMBL document CHEMBL3352428, “Successes and challenges in phenotype-based lead discovery for prion diseases” (J Med Chem, 2014)

Assays:
[1] = Inhibition of mouse RML prion protein infected in mouse ScN2a-cl3 cells after 5 days; type: cell-based; conditions: N2a-cl3, 120 h
[2] = test system: Brain; test: (§1) AUC in mouse brain at 10 mg/kg, po administered as single dose; type: ADME, organism-based; design: dose 10 mg/kg, route oral; conditions: in vivo
[3] = test system: Brain; test: (§2) Cmax in mouse brain at 10 mg/kg, po administered as single dose; type: ADME, organism-based; design: dose 10 mg/kg, route oral; conditions: in vivo
[4] = Drug concentration at steady state in mouse brain assessed as total compound level in brain homogenates at 80 mg/kg/day, po measured after 3 days; type: ADME, organism-based; design: route oral; conditions: brain homogenate, read-out: Css
Summary of the method: (§3)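 Mice received compound mixed into a liquid rodent diet for 3 days at about 40, 80, 130 or 210 mg kg-1 day-1. Plasma and brain were collected at the end of the last dosing cycle, at a single time point, and analysed as in the single-dose PK studies. Values are total drug in brain homogenate and are treated as pseudo-steady-state concentrations.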

[5] = Drug concentration at steady state in mouse brain assessed as total compound level in brain homogenates at 130 mg/kg/day, po measured after 3 days; type: ADME, organism-based; design: route oral; conditions: brain homogenate, read-out: Css; summary of the method: as §3
[6] = Drug concentration at steady state in mouse brain assessed as total compound level in brain homogenates at 40 mg/kg/day, po measured after 3 days; type: ADME, organism-based; design: route oral; conditions: brain homogenate, read-out: Css; summary of the method: as §3
[7] = AUC in mouse brain at 40 mg/kg, po administered as single dose; type: ADME, organism-based; design: dose 40 mg/kg, route oral
[8] = Drug concentration at steady state in mouse brain assessed as total compound level in brain homogenates at 210 mg/kg/day, po measured after 3 days; type: ADME, organism-based; design: route oral; conditions: brain homogenate, read-out: Css; summary of the method: as §3
[9] = (§4) AUC in mouse plasma at 10 mg/kg, po administered as single dose; type: ADME, organism-based; design: dose 10 mg/kg, route oral; conditions: plasma
[10] = as §1; type: ADME, organism-based; design: dose 10 mg/kg, route oral; conditions: brain
[11] = as §2; type: ADME, organism-based; design: dose 10 mg/kg, route oral; conditions: brain
[12] = test system: Plasma; test: as §4; type: ADME, organism-based; design: dose 10 mg/kg, route oral; conditions: in vivo
[13] = test system: Mus musculus; test: Increase in survival in sc dosed mouse prion disease model assessed as extension of survival relative to untreated control; type: functional
[14] = test system: Mus musculus; test: Increase in survival in sc dosed mouse prion disease model assessed as increase in survival; type: functional
[15] = Ratio of drug level in brain to plasma in FVB mouse brain at 10 mg/kg, po administered as single dose; type: ADME, organism-based; design: dose 10 mg/kg, route oral; conditions: brain and plasma, read-out: BPR
Summary of the method: (§5)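 Female FVB mice were given a single dose, 1 mg/kg iv or 10 mg/kg po, and plasma and brain were analysed separately. Brain samples were whole-brain homogenate. Parameters came from concentration–time curves: Vss, clearance, half-life, Cmax, AUC, brain/plasma AUC ratio and bioavailability.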

[16] = Clearance in FVB mouse plasma at 1 mg/kg, iv administered as single dose; type: ADME, organism-based; design: dose 1 mg/kg, route intravenous; summary of the method: as §5
[17] = AUC in FVB mouse plasma at 10 mg/kg, po administered as single dose; type: ADME, organism-based; design: dose 10 mg/kg, route oral
[18] = AUC in FVB mouse plasma at 1 mg/kg, iv administered as single dose; type: ADME, organism-based; design: dose 1 mg/kg, route intravenous
[19] = Half life in FVB mouse plasma at 1 mg/kg, iv administered as single dose; type: ADME, organism-based; design: dose 1 mg/kg, route intravenous; summary of the method: as §5
[20] = AUC in FVB mouse brain at 10 mg/kg, po administered as single dose; type: ADME, organism-based; design: dose 10 mg/kg, route oral
[21] = Cmax in FVB mouse plasma at 10 mg/kg, po administered as single dose; type: ADME, organism-based; design: dose 10 mg/kg, route oral; summary of the method: as §5
[22] = Volume of distribution at steady state in FVB mouse plasma at 1 mg/kg, iv administered as single dose; type: ADME, organism-based; design: dose 1 mg/kg, route intravenous; conditions: read-out: Vdss; summary of the method: as §5
[23] = Cmax in FVB mouse brain at 10 mg/kg, po administered as single dose; type: ADME, organism-based; design: dose 10 mg/kg, route oral; summary of the method: as §5
[24] = Oral bioavailability in FVB mouse […] at 10 mg/kg administered as single dose; type: ADME, organism-based; conditions: plasma; summary of the method: as §5
[25] = Half life in FVB mouse plasma at 10 mg/kg, po administered as single dose; type: ADME, organism-based; design: dose 10 mg/kg, route oral; summary of the method: as §5
[26] = Cmax in FVB mouse plasma at 1 mg/kg, iv administered as single dose; type: ADME, organism-based; design: dose 1 mg/kg, route intravenous; summary of the method: as §5
[27] = test system: Mus musculus; test: Antiprion activity against mouse Scrapie prion protein ME7 infected in mouse assessed as mouse survival at 210 mg/kg/day (reference value: 126 +/- 2 days); type: organism-based
[28] = Unbound fraction in mouse brain; type: ADME, tissue-based
Summary of the method: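 The fraction unbound in mouse brain tissue was estimated with an in vitro brain tissue binding assay.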

[29] = test system: Cervus elaphus nelsoni; test: Antiprion activity against elk PrpC protein infected in mouse chronic wasting disease model assessed as increase in mouse survival (reference value: 108 +/- 3 days)
[30] = test system: Mus musculus; test: Antiprion activity against mouse RML prion protein infected in mouse assessed as mouse survival at 210 mg/kg/day (reference value: 118 +/- 1 days); type: organism-based

Cc1cccc(Cn2cc(-c3ccc(-c4cccnc4)cc3)cn2)n1
EC50 [1]: > 10000 nM

Cc1cccc(Nc2nc(-c3ccc(-c4ccncc4)cc3)cs2)n1
AUC [2]: 1.68 µM·h
Cmax [3]: 500 nM
EC50 [1]: 87 nM

Cc1cccc(Nc2nc(-c3cc4ccccc4o3)cs2)n1
concentration at 72 h [4]: 2700 nM
concentration at 72 h [5]: 3.74 µM
concentration at 72 h [6]: 1310 nM
AUC [7]: 65.4 µM·h
EC50 [1]: 1500 nM
concentration at 72 h [8]: 3.23 µM

COc1ccc(-c2csc(Nc3cc4ccccc4cn3)n2)cc1OC
concentration at 72 h [4]: 60 nM
concentration at 72 h [5]: 0.14 µM
concentration at 72 h [6]: 30 nM
AUC [7]: 6.3 µM·h
concentration at 72 h [8]: 0.32 µM

O=C(Nc1nc(-c2ccc(-c3ccccc3)cc2)cs1)C1CC1
AUC [9]: 12.7 µM·h
AUC [10]: 18.6 µM·h
Cmax [11]: 4.34 µM

Cc1ccc(Nc2nc(-c3cc(-c4ccccc4)no3)cs2)nc1
concentration at 72 h [4]: 5390 nM
concentration at 72 h [5]: 23.3 µM
concentration at 72 h [6]: 880 nM
AUC [7]: 23.2 µM·h
EC50 [1]: 950 nM
concentration at 72 h [8]: 12.6 µM

Cc1cccc(Nc2nc(-c3ccc(-c4ccnn4C)cc3)cs2)n1
EC50 [1]: 89 nM

Cc1ccc(Nc2nc(-c3ccc(-c4ccccn4)s3)cs2)nc1
AUC [7]: 4.6 µM·h
EC50 [1]: 1200 nM

Cc1cccc(Nc2nc(-c3ccc(-c4cccnc4)cc3)cs2)n1
AUC [12]: 15.6 µM·h
AUC [2]: 10.9 µM·h
Cmax [3]: 2460 nM
EC50 [1]: 68 nM

Cc1cccc(Nc2nc(-c3ccc(N4CCOCC4)cc3)cs2)n1
EC50 [1]: 51 nM

O=C(CN1CCCC1)Nc1ccc(Cc2ccc(NC(=O)CN3CCCC3)cc2)cc1
Activity [13]: 12%
Survival [14]: 20%

C(=N/Nc1ccc(-c2cnco2)cc1)/c1ccncc1
Kp [15]: 0.51
clearance [16]: 76 mL/min/kg
AUC [17]: 2.06 µM·h
AUC [18]: 0.83 µM·h
half-life [19]: 13.2 min
AUC [20]: 1.06 µM·h
Cmax [21]: 830 nM
Vd [22]: 1.53 L/kg
Cmax [23]: 460 nM
bioavailability [24]: 24.8%
half-life [25]: 60.6 min
Cmax [26]: 1760 nM

c1ccc2cc(Nc3nc(-c4cc5ccccc5o4)cs3)ncc2c1
AUC [7]: 10.9 µM·h
EC50 [1]: 920 nM

Cc1cccc(Nc2nc(-c3ccc(-c4ccccc4)cc3)cs2)n1
Survival [27]: 214 days
concentration at 72 h [4]: 19300 nM
concentration at 72 h [5]: 31.8 µM
Kp [15]: 2.6
AUC [12]: 6.99 µM·h
clearance [16]: 15.3 mL/min/kg
AUC [17]: 11.2 µM·h
AUC [18]: 2.78 µM·h
half-life [19]: 130 min
concentration at 72 h [6]: 8700 nM
AUC [20]: 29.1 µM·h
fraction unbound [28]: 0.08
AUC [7]: 303 µM·h
Cmax [21]: 1660 nM
Vd [22]: 2.46 L/kg
AUC [2]: 9.78 µM·h
Survival [29]: 237 days
Survival [30]: 204 days
Cmax [23]: 2450 nM
bioavailability [24]: 40.3%
half-life [25]: 279 min
Cmax [26]: 2490 nM
EC50 [1]: 1300 nM
concentration at 72 h [8]: 37.4 µM

c1ccc2cc(Nc3nc(-c4ccncc4)cs3)ncc2c1
concentration at 72 h [4]: 80 nM
concentration at 72 h [5]: 0.04 µM
concentration at 72 h [6]: 20 nM
AUC [7]: 59.1 µM·h
concentration at 72 h [8]: 0.1 µM

Cc1ccc(Nc2nc(-c3ccncc3)cs2)nc1
AUC [7]: 9.7 µM·h
EC50 [1]: 1600 nM

Cc1ccnc(Nc2nc(-c3ccncc3)cs2)c1
AUC [7]: 34.6 µM·h
EC50 [1]: 5000 nM

Cc1ccnc(Nc2nc(-c3ccc(-c4ccccn4)s3)cs2)c1
Kp [15]: 5.53
clearance [16]: 151 mL/min/kg
AUC [17]: 0.82 µM·h
AUC [18]: 0.3 µM·h
half-life [19]: 70.8 min
AUC [20]: 4.54 µM·h
fraction unbound [28]: 0.08
AUC [7]: 60.2 µM·h
Cmax [21]: 430 nM
Vd [22]: 12.6 L/kg
Cmax [23]: 1620 nM
bioavailability [24]: 27.3%
half-life [25]: 58.8 min
Cmax [26]: 520 nM
